# Published values gathered from unrelated publications.
# Each line is one published result; the experiments were not run side by side.
# Target: Discoidin domain-containing receptor 2 (DDR2, Homo sapiens, UniProt Q16832)
# One construct used (Q16832 22-855): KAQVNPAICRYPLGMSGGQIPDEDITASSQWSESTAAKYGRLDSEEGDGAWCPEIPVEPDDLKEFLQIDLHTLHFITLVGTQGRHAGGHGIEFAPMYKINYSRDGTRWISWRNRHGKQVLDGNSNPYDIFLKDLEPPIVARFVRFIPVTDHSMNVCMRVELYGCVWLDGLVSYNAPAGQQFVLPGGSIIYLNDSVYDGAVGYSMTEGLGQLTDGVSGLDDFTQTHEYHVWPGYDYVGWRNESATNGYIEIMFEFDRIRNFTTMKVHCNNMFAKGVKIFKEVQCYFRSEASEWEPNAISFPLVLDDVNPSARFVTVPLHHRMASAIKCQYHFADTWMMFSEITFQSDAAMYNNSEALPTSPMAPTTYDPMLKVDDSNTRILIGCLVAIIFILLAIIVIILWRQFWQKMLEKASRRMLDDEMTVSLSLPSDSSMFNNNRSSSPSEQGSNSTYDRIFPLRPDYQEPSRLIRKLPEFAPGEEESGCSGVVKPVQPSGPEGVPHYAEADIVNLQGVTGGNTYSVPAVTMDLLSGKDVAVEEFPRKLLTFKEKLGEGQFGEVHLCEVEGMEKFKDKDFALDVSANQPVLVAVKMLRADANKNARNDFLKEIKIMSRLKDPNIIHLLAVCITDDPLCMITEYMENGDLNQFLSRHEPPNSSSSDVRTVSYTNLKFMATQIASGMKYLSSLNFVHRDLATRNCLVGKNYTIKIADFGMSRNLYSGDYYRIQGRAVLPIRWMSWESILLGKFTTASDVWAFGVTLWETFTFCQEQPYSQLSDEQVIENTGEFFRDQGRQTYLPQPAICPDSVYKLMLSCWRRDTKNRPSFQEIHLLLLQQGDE
Compound,read-out,action,method,concentration,endpoint,value
CCN(CC)CCNC(=O)c1c(C)[nH]c(/C=C2\C(=O)Nc3ccc(F)cc32)c1C,enzyme activity,inhibitor,,0.1 µM,remaining activity,101%
Cc1cnc(NC2CCOCC2)nc1-n1cnc(C(=O)NC(CN)c2cc(F)cc(Cl)c2)c1 (stereo not drawn),enzyme activity,inhibitor,radiometric,1 µM,remaining activity,102%
O=C(NC[C@@H]1[C@H]2CN(C(=O)OCc3cc(C(F)(F)F)cc(C(F)(F)F)c3)C[C@@H]12)c1ccc2[nH]nnc2c1,cell-free assay,,competition with immobilised ligand,1 µM,remaining binding,82%
CCCS(=O)(=O)Nc1ccc(F)c(C(=O)c2c[nH]c3ncc(-c4ccc(Cl)cc4)cc23)c1F,enzyme activity,inhibitor,,1 µM,inhibition,< 10%
O=C(NCc1ncc(C(F)(F)F)cc1Cl)c1ccc2c(c1)C1(CCS(=O)(=O)CC1)[C@H](C1CC1)N2S(=O)(=O)c1ccc(F)cc1,cell-free assay,,competition with immobilised ligand,1 µM,remaining binding,78%
N#CCCc1ccc2c(c1)-c1[nH]c3ccc([N+](=O)[O-])cc3c1CC(=O)N2,cell-free assay,,,0.5 µM,remaining signal,105%
CC/C(=N\NC(=O)NCc1cccc(O)c1)c1ccc(O)c(C)c1O,enzyme activity,inhibitor,,0.1 µM,inhibition,0.1%
COc1cc2nccc(Oc3ccc(NC(=O)c4c5n(n(-c6ccc(F)cc6)c4=O)CCCC5)cc3)c2cc1OC,enzyme activity,inhibitor,,0.1 µM,inhibition,20%
CCN(CC)CCNC(=O)c1c(C)[nH]c(/C=C2\C(=O)Nc3ccc(F)cc32)c1C,enzyme activity,inhibitor,,0.3 µM,inhibition,-8%
Nc1ncnc2occ(-c3ccc(NC(=O)Nc4cc(C(F)(F)F)ccc4F)cc3)c12,cell-free assay,,,20 µM,remaining signal,1.4%
Cc1[nH]c(/C=C2\C(=O)Nc3ccc(F)cc32)c(C)c1C(=O)N[C@H]1CCN(C(=O)N(C)C)C1,enzyme activity,inhibitor,,0.1 µM,remaining activity,113%
CNC(=O)Nc1ccc2c(c1)CC[C@@]21OC(=O)N(CC(=O)N(Cc2ccc(F)cc2)[C@@H](C)C(F)(F)F)C1=O,cell-free assay,,competition with immobilised ligand,1 µM,remaining binding,75%
COc1cc(Cl)c(C(=O)N[C@@H](CN[C@H]2CC[C@@H](N)CC2)Cc2ccc(C#N)cc2)cc1-c1ccc(CN[C@H](C)c2ccc(C)cc2)o1,enzyme activity,inhibitor,,1 µM,remaining activity,104%
FC(F)(F)c1ccc2c(c1)nc(-c1cccnc1)n2C1CC1,cell-free assay,,competition with immobilised ligand,1 µM,remaining binding,100%
COc1cc2c(N3CCN(C(=O)Nc4ccc(OC(C)C)cc4)CC3)ncnc2cc1OCCCN1CCCCC1,cell-free assay,,,0.5 µM,remaining signal,102%
CO[C@H]1CC[C@H](CNc2ccc(S(=O)(=O)NC(=O)c3ccc(N4CCN(CC5=C(c6ccc(Cl)cc6)CC(C)(C)CC5)CC4)cc3Oc3cnc4[nH]ccc4c3)cc2[N+](=O)[O-])CC1,cell-free assay,,competition with immobilised ligand,1 µM,remaining binding,100%
CCCOc1ccc(OC)c(F)c1C(=O)c1ccc(C(=O)N[C@@H]2CNC[C@H]2NC(=O)c2ccc3[nH]ncc3c2)cc1,enzyme activity,inhibitor,,10 µM,remaining activity,103%
O=C(Nc1cnn(-c2csc(C(=O)NC3COC3)c2)c1)Nc1ccccc1Cl,enzyme activity,inhibitor,,5 µM,remaining activity,99.8%
CNC(=O)c1cc(Oc2ccc(NC(=O)Nc3ccc(Cl)c(C(F)(F)F)c3)cc2)ccn1,enzyme activity,inhibitor,,10 µM,inhibition,111%
COc1cc(Nc2cnc(C#N)c(O[C@H](C)CN(C)C)n2)ncc1-c1cnn(C)c1,enzyme activity,inhibitor,radiometric,1 µM,remaining activity,95%
Cc1c[nH]c2nccc(Oc3c(F)cc(Nc4cc(Cl)nc(N)n4)cc3F)c12,cell-free assay,,competition with immobilised ligand,0.1 µM,remaining binding,57%
O=C1Nc2ccc(Cl)cc2C1=Cc1cc(Cl)c(O)c(Cl)c1,cell-free assay,,,0.5 µM,remaining signal,85.8%
C[C@@H]1CN(c2cc(-c3n[nH]c4ccc(OC5(C)CC5)cc34)ncn2)C[C@H](C)O1,cell-free assay,,competition with immobilised ligand,0.1 µM,remaining binding,82%
CC(C)(C)c1nc(-c2cccc(NS(=O)(=O)c3c(F)cccc3F)c2F)c(-c2ccnc(N)n2)s1,enzyme activity,inhibitor,radiometric,1 µM,remaining activity,14%
